Published values gathered from unrelated publications.
Compare with care: the assays were run in different laboratories.

| Structure (SMILES) | cell line | assay | setting | IC50 [µM] |
| --- | --- | --- | --- | --- |
| O=C(/C=C(O)/C=C/c1ccc[nH]1)/C=C/c1ccc[nH]1 | CHO-K1 | cell growth or viability, MTT | 72 h | 6.9 |
| COc1cc(/C=C/C(=O)CC(=O)/C=C/c2ccc(O)c(OC)c2)ccc1O | CHO-K1 | cell growth or viability, MTT | 72 h | 44.9 |
| COc1ccccc1/C=C/CNCC(O)COc1cccc2ccccc12 (stereo not drawn) | NCI-H1299 | cell growth or viability, CCK-8 | 72 h | 19.8 |
| Cc1cc(Nc2ncc(Cl)c(Nc3ccccc3S(=O)(=O)C(C)C)n2)c(OC(C)C)cc1C1CCNCC1 | Rh30 | cell growth or viability | 72 h | 0.64 |
| Cn1c(-c2nnc(NC(=O)c3cc4c([nH]c5ccccc54)c(-c4ccccc4)n3)s2)cc2ccccc21 | HL-60 | cell growth or viability, MTT | 72 h | 33.2 |
| O=[N+]([O-])c1ccc(-c2nc3ccccc3[nH]2)cc1 | human Rhabdomyosarcoma cell | cell growth or viability, MTT | 48 h | 23.4 |
| COc1cc(/C=C/c2cc(/C=C/c3cccc4cnccc34)[nH]n2)ccc1O | CHO-K1 | cell growth or viability, SRB | 72 h | 7.9 |
| C=CCn1c(-c2ccc(OC)c(OC)c2)nc2ccccc21 | human Rhabdomyosarcoma cell | cell growth or viability, MTT | – | 50.4 |
| NNc1nc(NCc2ccccc2)nc(Nc2ccc(Br)cc2)n1 | SK-BR-3 | cell growth or viability, SRB | 72 h | > 30 |
| Cc1ccc2nc(-c3ccc([N+](=O)[O-])cc3)n(Cc3ccccc3)c2c1 | human Rhabdomyosarcoma cell | cell growth or viability, MTT | – | 8.45 |
| COCCCNC(=C\C(=O)/C=C/c1cccnc1)/C=C/c1cccnc1 | CHO-K1 | cell growth or viability, SRB | 72 h | 24.1 |
| Nc1c(-c2ccccc2[N+](=O)[O-])nc2ccccn12 | Vero | cell growth or viability, MTT | 48 h | 65 |
| COc1ccc(-c2nc(C(=O)Nc3nnc(-c4cc5ccccc5n4C)s3)cc3c2[nH]c2ccccc23)cc1 | HL-60 | cell growth or viability, MTT | 72 h | 30.2 |
| CCOc1cc(-c2nc3ccccc3[nH]2)ccc1O | human Rhabdomyosarcoma cell | cell growth or viability, MTT | 48 h | 29.4 |
| COc1ccccc1/C=C/CNCC(O)COc1cccc2[nH]ccc12 (stereo not drawn) | NCI-H1299 | cell growth or viability, CCK-8 | 72 h | 23.1 |
| O=C(/C=C(O)/C=C/c1cccnc1)/C=C/c1cccnc1 | CHO-K1 | cell growth or viability, SRB | 72 h | 10.5 |
| COc1ccccc1OCCNC(=O)COc1cccc2[nH]c3ccccc3c12 | NCI-H1299 | cell growth or viability, CCK-8 | 72 h | > 100 |
| CCOc1ccc(-c2nc3ccccc3n2Cc2ccccc2)cc1 | human Rhabdomyosarcoma cell | cell growth or viability, MTT | – | 48.6 |
| COc1cc(Nc2nccc(-c3cnn4nc(OC)ccc34)n2)cc(C(F)(F)F)c1 | MKN-45 | cell growth or viability, ATP luminescence | – | 1.4 |
| Nc1ccccc1-c1nc2ccccn2c1N | Vero | cell growth or viability, MTT | 48 h | 74 |
| O=C(O)Cc1ccccc1Nc1c(Cl)cccc1Cl | RAW264.7 | TNF-α release, inhibitor | LPS-stimulated | 21.3 |
| COc1cc(/C=C/C(=O)/C=C(O)/C=C/c2ccncc2)ccc1O | CHO-K1 | cell growth or viability, SRB | 72 h | 17.7 |
| C/C(=N\O)c1ccc(-c2cccc(O)c2)c(Cl)c1O | NCI-H1299 | cell growth or viability, MTT | 48 h | 17.8 |
| COc1cc(/C=C/C(=O)/C=C(O)/C=C/c2c[nH]c3ccccc23)ccc1O | CHO-K1 | cell growth or viability, SRB | 72 h | 23.3 |

| Structure (SMILES) | cell line | assay | setting | IC50 [µM] |
| --- | --- | --- | --- | --- |
| COc1cc(C(=O)c2csc(-c3ccccc3)n2)cc(OC)c1OC | B16-F1 | cell growth or viability, SRB | – | 0.019 |
| COc1ccccc1/C=C/CNCC(O)COc1ccccc1 (stereo not drawn) | NCI-H1299 | cell growth or viability, CCK-8 | 72 h | 33.1 |
| CC(C)CNC(=C\C(=O)/C=C/c1cccnc1)/C=C/c1cccnc1 | CHO-K1 | cell growth or viability, SRB | 72 h | 28.6 |
| O=C(/C=C(O)/C=C/c1cccs1)/C=C/c1c[nH]c2ccccc12 | CHO-K1 | cell growth or viability, MTT | 72 h | 5.9 |
| COc1ccccc1CNCC(O)COc1cccc2[nH]c3ccccc3c12 (stereo not drawn) | NCI-H1299 | cell growth or viability, CCK-8 | 72 h | 14.8 |
| COc1cccc(-c2nc3ccc(C)cc3[nH]2)c1 | human Rhabdomyosarcoma cell | cell growth or viability, MTT | 48 h | 22.3 |
| COc1cc(/C=C/c2cc(/C=C/c3ccncc3)[nH]n2)ccc1O | CHO-K1 | cell growth or viability, SRB | 72 h | 41.8 |
| COCCCN1C(/C=C/c2cccnc2)=CC(=O)CC1c1cccnc1 (stereo not drawn) | CHO-K1 | cell growth or viability, MTT | 72 h | > 75 |
| Cc1[nH]c(/C=C2\C(=O)Nc3ccc(S(=O)(=O)N(C)c4cccc(Cl)c4)cc32)c(C)c1C(=O)N1CCN(C)CC1 | Rh30 | cell growth or viability | 72 h | 4.7 |
| O=C(/C=C(O)/C=C/c1ccc2ccccc2n1)/C=C/c1c[nH]c2ccccc12 | CHO-K1 | cell growth or viability, MTT | 72 h | 41.6 |
| O=C(/C=C(O)/C=C/c1c[nH]c2ccccc12)/C=C/c1c[nH]c2ccccc12 | CHO-K1 | cell growth or viability, MTT | 72 h | 7.9 |
| CC(=O)O[C@H]1C(=O)[C@@]2(C)[C@H]([C@H](OC(=O)c3ccccc3)[C@]3(O)C[C@H](OC(=O)[C@H](O)[C@@H](NC(=O)c4ccccc4)c4ccccc4)C(C)=C1C3(C)C)[C@]1(OC(C)=O)CO[C@@H]1C[C@@H]2O | MDA-MB-436 | cell growth or viability, ATP luminescence | 72 h | 0.0099 |
| COc1ccccc1OCCNC[C@@H](O)COc1cccc2[nH]c3ccccc3c12 | NCI-H1299 | cell growth or viability, CCK-8 | – | 41.5 |
| Cn1nnc2c(Cl)ncn2c1=O | D54 | cell growth or viability, resazurin | 7 days | 21 |
| CSc1ccc(-c2nc3ccc(C)cc3n2Cc2ccccc2)cc1 | human Rhabdomyosarcoma cell | cell growth or viability, MTT | – | 31.7 |
| Nc1ccc(-c2nc3cnccn3c2N)cc1 | Vero | cell growth or viability, MTT | 48 h | 96 |
| O=C(/C=C(/C=C/c1cccnc1)NCCCO)/C=C/c1cccnc1 | CHO-K1 | cell growth or viability, SRB | 72 h | > 75 |
| COc1ccccc1CCCNCC(O)COc1cccc2[nH]c3ccccc3c12 (stereo not drawn) | NCI-H1299 | cell growth or viability, CCK-8 | 72 h | 7.2 |
| COc1cc(/C=C/C(=O)/C=C(O)/C=C/c2ccccn2)ccc1O | CHO-K1 | cell growth or viability, MTT | 72 h | 25.2 |
| Cn1nnc2c(-c3ccccc3)ncn2c1=O | D54 | cell growth or viability, resazurin | 7 days | 7 |
| COCCNC(=C\C(=O)/C=C/c1cccnc1)/C=C/c1cccnc1 | CHO-K1 | cell growth or viability, MTT | 72 h | 45.1 |
| CC1CS(=O)(=O)CCN1/N=C/c1ccc([N+](=O)[O-])o1 (stereo not drawn) | RAW264.7 | cell growth or viability, MTT | – | 31 |
| COc1ccc(-c2nc3ccccc3n2Cc2ccccc2)cc1OC | human Rhabdomyosarcoma cell | cell growth or viability, MTT | – | 18.4 |
| CC(C)C[C@H](NC(=O)[C@H](Cc1ccccc1)NC(=O)c1cnccn1)B(O)O | MKN-45 | cell growth or viability, ATP luminescence | – | 0.014 |
